Source: ChEMBL document CHEMBL4346672, “Antimicrobial and KPC/AmpC inhibitory activity of functionalized benzosiloxaboroles” (Eur J Med Chem, 2019)
Converted amounts (≈) assume the structure as drawn. The source made the active and inactive calls. The rule behind the calls is not given here.

Key:
Format in all cases: functional
Proteus mirabilis = test: Antibacterial activity against Proteus mirabilis ATCC 12453 assessed as fold reduction of MIC in presence of efflux pump inhibitor PAbetaN incubated for 18 hrs by broth microdilution method
Method in brief: (§1)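 MICs determined with and without PAβN at 50 mg/L in Mueller-Hinton broth containing 1 mM MgSO₄. 2-fold serial dilutions per CLSI. Fold change taken from the paired MICs after 35 °C, 18 h.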

Klebsiella pneumoniae = test: Antibacterial activity against Klebsiella pneumoniae ATCC 13883 assessed as fold reduction of MIC in presence of efflux pump inhibitor PAbetaN incubated for 18 hrs by broth microdilution method; method in brief: as §1
Acinetobacter baumannii = test: Antibacterial activity against Acinetobacter baumannii ATCC 19606 assessed as diameter of zone inhibition measured after 18 hrs by CLSI disc diffusion method
Method in brief: (§2)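 Disc diffusion on Mueller-Hinton II agar. Compounds dissolved in DMSO. Strains stored at -80 °C and subcultured twice on tryptic soy agar before testing. Inhibition zones read after 35 °C, 18 h.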

[1] = tested on: Staphylococcus epidermidis; test: Bactericidal activity against Staphylococcus epidermidis ATCC 12228 measured after 18 hrs by CLSI broth dilution method; conditions: ATCC 12228, 18 h
Method in brief: (§3)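 Strains stored at -80 °C and subcultured twice on tryptic soy agar before testing. Compounds dissolved in DMSO. […] MBC then determined per CLSI recommendations.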

Serratia marcescens = test: Antibacterial activity against Serratia marcescens ATCC 13880 measured after 18 hrs by CLSI broth dilution method; conditions: ATCC 13880, 18 h
Method in brief: (§4)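 Broth MIC in Mueller-Hinton II broth following CLSI, compounds dissolved in DMSO. Strains subcultured twice on tryptic soy agar before testing. Growth read after 35 °C, 18 h.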

[2] = tested on: Stenotrophomonas maltophilia; test: Antibacterial activity against Stenotrophomonas maltophilia ATCC 13637 measured after 18 hrs by CLSI broth dilution method; conditions: ATCC 13637, 18 h; method in brief: as §4
[3] = tested on: Meyerozyma guilliermondii; test: Antifungal activity against Candida guilliermondii IBA 155 assessed as diameter of zone inhibition incubated for 24 hrs by CLSI disc diffusion method
Method in brief: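 Yeast disc diffusion on Mueller-Hinton agar supplemented with 2% glucose and 0.5 mg/L methylene blue. Compounds in DMSO. Yeasts subcultured on Sabouraud dextrose agar before testing. Zones read after 35 °C, 24 h.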

Enterococcus faecium [4] = test: Antibacterial activity against Enterococcus faecium ATCC 6057 measured after 18 hrs by CLSI broth dilution method; conditions: ATCC 6057, 18 h; method in brief: as §4
Staphylococcus aureus = test: Bactericidal activity against Staphylococcus aureus ATCC 6538P measured after 18 hrs by CLSI broth dilution method; method in brief: as §3
Bacillus subtilis = test: Antibacterial activity against Bacillus subtilis ATCC 6633 assessed as diameter of zone inhibition measured after 18 hrs by CLSI disc diffusion method; method in brief: as §2
Pseudomonas aeruginosa [5] = test: Antibacterial activity against Pseudomonas aeruginosa ATCC 27853 measured after 18 hrs by CLSI broth dilution method; conditions: ATCC 27853, 18 h; method in brief: as §4
Enterococcus faecium [6] = test: Antibacterial activity against Enterococcus faecium ATCC 6057 assessed as diameter of zone inhibition measured after 18 hrs by CLSI disc diffusion method; method in brief: as §2
Pseudomonas aeruginosa [7] = test: Antibacterial activity against Pseudomonas aeruginosa ATCC 27853 assessed as fold reduction of MIC in presence of efflux pump inhibitor PAbetaN incubated for 18 hrs microdilution method; method in brief: as §1
Escherichia coli [8] = test: Antibacterial activity against Escherichia coli ATCC 25922 assessed as fold reduction of MIC in presence of efflux pump inhibitor PAbetaN incubated for 18 hrs by CLSI broth microdilution method; method in brief: as §1
Burkholderia cepacia = test: Antibacterial activity against Burkholderia cepacia ATCC 25416 measured after 18 hrs by CLSI broth dilution method; conditions: ATCC 25416, 18 h; method in brief: as §4
Enterobacter cloacae = test: Antibacterial activity against Enterobacter cloacae DSM 6234 assessed as fold reduction of MIC in presence of efflux pump inhibitor PAbetaN incubated for 18 hrs by broth microdilution method; method in brief: as §1
[9] = tested on: Stenotrophomonas maltophilia; test: Antibacterial activity against Stenotrophomonas maltophilia ATCC 13637 assessed as fold reduction of MIC in presence of efflux pump inhibitor PAbetaN incubated for 18 hrs by broth microdilution method; method in brief: as §1
[10] = tested on: Meyerozyma guilliermondii; test: Antifungal activity against Candida guilliermondii IBA 155 assessed as decrease in fungal cell growth at 0.78 to 12.5 mg/L incubated for 24 hrs by CLSI broth dilution method; conditions: IBA 155, 24 h
Method in brief: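 Yeast broth dilution in RPMI 1640 with 2% glucose, compounds in DMSO. Yeasts pre-grown on Sabouraud dextrose agar. Growth read after 35 °C, 24 h.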

Escherichia coli [11] = test: Antibacterial activity against Escherichia coli ATCC 25922 assessed as diameter of zone inhibition measured after 18 hrs by CLSI disc diffusion method; method in brief: as §2

SMILES | fold change (FC) (Proteus mirabilis) | fold change (FC) (Klebsiella pneumoniae) | diameter of the inhibition zone (DIZ) (Acinetobacter baumannii) | MBC [1] | MIC (Serratia marcescens) | MIC [2] | diameter of the inhibition zone (DIZ) [3] | MIC (Enterococcus faecium [4]) | MBC (Staphylococcus aureus) | diameter of the inhibition zone (DIZ) (Bacillus subtilis) | MIC (Pseudomonas aeruginosa [5]) | diameter of the inhibition zone (DIZ) (Enterococcus faecium [6]) | fold change (FC) (Pseudomonas aeruginosa [7]) | fold change (FC) (Escherichia coli [8]) | MIC (Burkholderia cepacia) | fold change (FC) (Enterobacter cloacae) | fold change (FC) [9] | MIC [10] | diameter of the inhibition zone (DIZ) (Escherichia coli [11])
C[Si]1(C)OB(O)c2ccc(Cl)cc21 | 4 | 32 | 13 mm | 50 µg/mL (≈ 235 µM) | > 400 µg/mL | 100 µg/mL (≈ 471 µM) | 30 mm | 50 µg/mL (≈ 235 µM) | 400 µg/mL (≈ 1880 µM) | 34 mm | > 400 µg/mL | 14 mm | 32 | 64 | > 400 µg/mL | 64 | 16 | 25 µg/mL (≈ 118 µM) | inactive
C[Si]1(C)OB(O)c2ccccc21 | 0 | 2 | inactive | – | > 200 µg/mL | > 200 µg/mL | 12 mm | 200 µg/mL (≈ 1120 µM) | – | 14 mm | > 200 µg/mL | inactive | 8 | 4 | 200 µg/mL (≈ 1120 µM) | 4 | 8 | 25 µg/mL (≈ 140 µM) | inactive
C[Si]1(C)OB(O)c2cc(F)c(F)cc21 | 2 | 4 | inactive | – | > 400 µg/mL | 400 µg/mL (≈ 1870 µM) | 30 mm | 200 µg/mL (≈ 934 µM) | – | 25 mm | > 400 µg/mL | inactive | 8 | 32 | > 400 µg/mL | 32 | 16 | 6.25 µg/mL (≈ 29.2 µM) | inactive
C[Si]1(C)OB(O)c2cccc(B(O)O)c21 | 0 | 4 | inactive | – | > 400 µg/mL | > 400 µg/mL | inactive | 400 µg/mL (≈ 1800 µM) | – | 15 mm | > 400 µg/mL | inactive | 4 | 4 | > 400 µg/mL | 8 | 16 | > 400 µg/mL | inactive
C[Si]1(C)OB(O)c2cccc(F)c21 | 2 | 16 | 11 mm | – | > 400 µg/mL | 200 µg/mL (≈ 1020 µM) | 30 mm | 200 µg/mL (≈ 1020 µM) | – | 28 mm | > 400 µg/mL | 12 mm | 16 | 32 | > 400 µg/mL | 32 | 8 | 12.5 µg/mL (≈ 63.8 µM) | 17 mm
C[Si]1(C)OB(O)c2cc(B(O)O)cc(F)c21 | 4 | 8 | inactive | 400 µg/mL (≈ 1670 µM) | > 400 µg/mL | > 400 µg/mL | inactive | 200 µg/mL (≈ 834 µM) | 400 µg/mL (≈ 1670 µM) | 22 mm | > 400 µg/mL | 11 mm | 2 | 8 | > 400 µg/mL | 32 | 16 | 400 µg/mL (≈ 1670 µM) | inactive
C[Si]1(C)OB(O)c2cc(C=O)cc(F)c21 | 4 | 8 | inactive | 200 µg/mL (≈ 893 µM) | > 400 µg/mL | > 400 µg/mL | inactive | 200 µg/mL (≈ 893 µM) | 100 µg/mL (≈ 446 µM) | 22 mm | > 400 µg/mL | inactive | 4 | 16 | > 400 µg/mL | 16 | 8 | > 400 µg/mL | inactive
C[Si]1(C)OB(O)c2cc(F)c(CO)c(F)c21 | 4 | 2 | inactive | – | > 400 µg/mL | 200 µg/mL (≈ 819 µM) | inactive | > 400 µg/mL | – | 11 mm | > 400 µg/mL | inactive | 4 | 4 | > 400 µg/mL | 8 | 16 | > 400 µg/mL | inactive
C[Si]1(C)OB(O)c2c(C=O)cc(F)c(F)c21 | 2 | 32 | inactive | 400 µg/mL (≈ 1650 µM) | > 400 µg/mL | 400 µg/mL (≈ 1650 µM) | 12 mm | 400 µg/mL (≈ 1650 µM) | 100 µg/mL (≈ 413 µM) | 18 mm | > 400 µg/mL | inactive | 4 | 64 | > 400 µg/mL | 64 | 4 | 400 µg/mL (≈ 1650 µM) | inactive
C[Si]1(C)OB(O)c2cc(F)c(C=O)c(F)c21 | 2 | 4 | inactive | – | > 400 µg/mL | > 400 µg/mL | inactive | 50 µg/mL (≈ 207 µM) | – | 14 mm | > 400 µg/mL | inactive | 8 | 4 | > 400 µg/mL | 16 | 8 | 200 µg/mL (≈ 826 µM) | inactive
C[Si]1(C)OB(O)c2ccc(C=O)c(F)c21 | 4 | 4 | inactive | 100 µg/mL (≈ 446 µM) | > 400 µg/mL | > 400 µg/mL | inactive | 200 µg/mL (≈ 893 µM) | 100 µg/mL (≈ 446 µM) | 22 mm | > 400 µg/mL | inactive | 4 | 16 | > 400 µg/mL | 16 | 16 | > 400 µg/mL | inactive
C[Si]1(C)OB(O)c2ccc(F)cc21 | 2 | 8 | inactive | – | > 400 µg/mL | 200 µg/mL (≈ 1020 µM) | 15 mm | 200 µg/mL (≈ 1020 µM) | 400 µg/mL (≈ 2040 µM) | 14 mm | > 400 µg/mL | inactive | 16 | 16 | > 400 µg/mL | 32 | 8 | 25 µg/mL (≈ 128 µM) | inactive
